Data on 2 molecules can be found in ChEMBL document CHEMBL5370602, “Structure-Based Design of a Lead Compound Derived from Natural Schweinfurthins with Antitumor Properties That Target Oxysterol-Binding Protein” (J Med Chem, 2023).

A short description of series [1]: Antitumor activity in high alert medicated patient derived human GBM1 cells xenografted in immunodeficient nude mouse model assessed as change in tumor volume at 42 mg/kg,po QD for 5 days and measured after 11 days relative to control. The note with it: time 5 day.
A short description of series [2]: Toxicity in immunodeficient nude mouse model xenografted with high alert medicated patient derived human GBM1 cells assessed as clinical symptoms at 42 mg/kg,po QD for 5 days. Particulars: in vivo, 120 h, time 5 day. It is filed as organism-based. A digest of the protocol: (§1)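 Female athymic nude mice bearing subcutaneous GBM1-HAM PDX fragments (20 mm³); treatment began day 11 post-implant at tumour volumes 75-196 mm³, 10 per group. Compound i.p. daily in cyclodextrin vehicle (17 days alone, 27 days in combination); temozolomide 42 mg/kg p.o. daily for 5 days in PBS/glucose/Tween 80. Calliper volumes three times weekly; body weight and clinical signs monitored.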
On the technique in general: In xenograft studies the graft and the host belong to different species.

Series [3] can be described thus: Toxicity in immunodeficient nude mouse model xenografted with high alert medicated patient derived human GBM1 cells assessed as body weight change at 42 mg/kg,po QD for 5 days. It is filed as organism-based. Particulars: in vivo, 120 h, time 5 day. The gist of the method: as §1
Series [4] is described as follows: Antitumor activity in high alert medicated patient derived human GBM1 cells xenografted in immunodeficient nude mouse model assessed as tumor growth inhibition at 42 mg/kg,po QD for 5 days and measured from 9 to 11 days. Particulars: GBM1, 120 h.
The nature of series [5]: Antitumor activity in high alert medicated patient derived human GBM1 cells xenografted in immunodeficient nude mouse model assessed as T/C ratio at 42 mg/kg,po QD for 5 days and measured from 9 to 11 days. The note with it: time 5 day.
Series [6] in a line: Metabolic stability in mouse liver microsomes assessed as compound remaining at 2.5 uM and measured after 45 mins in presence of NADPH by LC-MS/MS analysis. The class given is ADME, Microsome. The note with it: read-out: Stability. For orientation: Liver microsomes are a subcellular fraction often used to study metabolism.
Series [7] is described as follows: Metabolic stability in mouse liver microsomes assessed as compound remaining at 2.5 uM and measured after 45 mins in absence of NADPH by LC-MS/MS analysis. It is filed as ADME, Microsome. Particulars: read-out: Stability.
The subject of series [8] is U-87 MG. The experiment in a line: Induction of autophagy in human U-87 MG cells assessed as decrease in P62 expression at 0.05 to 1 uM incubated for 48 hrs by Western blot analysis. The note with it: U-87MG ATCC. It is filed as functional, cell-based. A digest of the protocol:
(§2)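 U-87 MG cells cultured two days, then exposed 48 h to increasing doses. Lysed in RIPA with protease inhibitors; 5 µg protein run on 4-20% SDS gels and transferred to PVDF. Probed for phospho/total AKT, S6, S6K, P62 and LC3, detected by ECL. Band intensities normalized to β-actin.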
On the technique in general: In western blotting, separated proteins are transferred to a membrane and probed.

Series [9] deals with U-87 MG. The experiment in a line: Induction of autophagy in human U-87 MG cells assessed as decrease in LC3I expression at 0.05 to 1 uM incubated for 48 hrs by Western blot analysis. It is filed as functional, cell-based. Particulars: U-87MG ATCC. A digest of the protocol:
as §2

Series [10] in a line: Metabolic stability in mouse plasma assessed as compound remaining at 5 uM and measured after 120 mins by UPLC-MS/MS analysis. Particulars: read-out: Stability. The class given is ADME, cell-free. The gist of the method:
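Male mouse plasma at 37 °C with compound added from a 5 µM solution […]. Sampled at 0, 15, 30, 45, 60 and 120 min, quenched with acetonitrile and read by LC-MS/MS (MRM) in duplicate. Procaine positive control. Remaining % and t1/2 derived from MRM area relative to t = 0.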

Series [11] has as its target T1, Oxysterol-binding protein 1 (Homo sapiens) (UniProt P22059).
T1 sequence (whole entry): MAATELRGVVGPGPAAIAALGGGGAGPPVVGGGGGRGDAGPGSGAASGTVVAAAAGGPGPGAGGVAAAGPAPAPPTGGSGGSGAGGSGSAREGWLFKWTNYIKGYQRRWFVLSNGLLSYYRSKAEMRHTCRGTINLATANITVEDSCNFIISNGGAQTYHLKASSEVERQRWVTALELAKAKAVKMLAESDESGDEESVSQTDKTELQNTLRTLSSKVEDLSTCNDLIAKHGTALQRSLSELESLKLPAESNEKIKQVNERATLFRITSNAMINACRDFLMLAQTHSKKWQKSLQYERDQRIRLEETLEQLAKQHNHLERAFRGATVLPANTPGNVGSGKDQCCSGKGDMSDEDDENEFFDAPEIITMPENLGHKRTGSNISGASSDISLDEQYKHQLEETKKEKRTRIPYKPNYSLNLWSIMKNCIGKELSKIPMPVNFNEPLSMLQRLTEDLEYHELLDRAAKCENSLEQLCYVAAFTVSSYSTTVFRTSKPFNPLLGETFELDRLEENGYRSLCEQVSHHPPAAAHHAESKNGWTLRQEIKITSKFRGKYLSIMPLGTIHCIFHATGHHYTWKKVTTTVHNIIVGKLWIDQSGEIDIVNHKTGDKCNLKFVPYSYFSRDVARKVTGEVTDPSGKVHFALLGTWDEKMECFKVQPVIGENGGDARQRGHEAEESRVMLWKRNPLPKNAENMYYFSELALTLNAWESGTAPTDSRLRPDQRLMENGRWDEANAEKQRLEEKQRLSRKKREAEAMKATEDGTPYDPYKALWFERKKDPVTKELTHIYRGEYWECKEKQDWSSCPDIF
The experiment in a line: Inhibition of human OSBP in human hTERT-RPE1 cells assessed as increase in OSBP recruitment at TGN and measured after 4 hrs by confocal microscopy. The class given is cell-based.

Series [12] concerns the target T1, Oxysterol-binding protein 1 (Homo sapiens). The experiment in a line: Inhibition of human OSBP in human hTERT-RPE1 cells assessed as increase in OSBP recruitment at TGN and measured after 10 mins by confocal microscopy. It is filed as cell-based.
The target is the same in series [13]. Put plainly: Inhibition of human OSBP in human hTERT-RPE1 cells co-transfected with GFP-P4MSidM and TagBFP-betaGalT1 assessed as increase in PI4P at TGN by measuring GFP-P4M fluorescence and measured after 50 mins by immunofluorescence analysis. The class given is cell-based. A digest of the protocol:
(§3)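 hTERT-RPE-1 cells electroporated with GFP-P4M^SidM (PI4P probe) and TagBFP-βGalT1, plated 18-24 h. Timelapse confocal imaging at 37 °C after compound addition, with P4M-GFP intensity at the TGN tracked over time and compared before and 50 min after addition. Mean of 4 to 6 independent experiments ± SEM.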

The nature of series [14]: Drug uptake in human hTERT-RPE1 cells assessed as drug co-localization with OSBP perinuclear region of cell incubated for 30 mins by immunofluorescence analysis. The class given is ADME, cell-based. The note with it: tert-rpe1, 0.5 h. The gist of the method: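 hTERT-RPE-1 cells incubated 30 min with compound, then fixed (4% paraformaldehyde, 0.1% glutaraldehyde, 10 min), quenched with 50 mM NH₄Cl and permeabilized in saponin 0.05%/BSA 0.2%. Immunolabeled for OSBP and TGN-46. Compound imaged directly by UV-adapted widefield fluorescence (excitation 330, emission 410 nm).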

Series [15] deals with T2, Oxysterol-binding protein 1 (Homo sapiens, UniProt P22059).
T2 sequence (P22059 whole entry): T1 sequence (whole entry)
Put plainly: Inhibition of human C-terminal 6-His tagged OSBP ORD domain (401 to 807 residues) expressed in baculovirus-infected Sf9 cells assessed as reduction in DHE transfer from liposome (Le mimicking ER) to liposome (Lg mimicking golgi) with compound by FRET assay. The gist of the method: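 Purified human OSBP ORD (401-807, C-terminal 6×His) from baculovirus-infected Sf9 cells, used in a DHE sterol transfer fluorescence assay. Signal corrected for compound fluorescence. Kinetics fitted linearly or by ΔF = ΔFmax(1 − e^−kt) to give apparent k, which was plotted against compound concentration. Ki from a quadratic (tight binders) or hyperbolic equation, three independent experiments.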

The target in series [16] is T3, mTORC1 (Homo sapiens) (UniProt P42345+Q8N122+Q9BVC4). Put plainly: Inhibition of mTORC1 signalling in human U-87 MG cells assessed as decrease in S6 phosphorylation at S240/244 residue at 0.05 to 1 uM incubated for 48 hrs by Western blot analysis. It is filed as cell-based. A digest of the protocol:
as §2

The test system of series [17] is U-87 MG. The experiment in a line: Antiproliferative activity against human U-87 MG cells assessed as inhibition of cell proliferation incubated for 72 hrs by CellTiter-Glo luminescent assay. The class given is functional, cell-based, U-87MG ATCC. The gist of the method: (§4)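 A549 in RPMI 1640 and U-87MG in DMEM, each with 10% FCS and 1% glutamine, at 37 °C and 5% CO₂. Cells seeded at 3000/well, dosed the next day, treated 72 h. Viability read by CellTiter-Glo luminescence with DMSO-treated cells set to 100%. IC50 taken from survival curves over three independent experiments.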

The subject of series [18] is A549. Put plainly: Antiproliferative activity against human A549 cells assessed as inhibition of cell proliferation incubated for 72 hrs by CellTiter-Glo luminescent assay. The class given is functional, cell-based. The note with it: A549, 72 h. The gist of the method: as §4
Series [19] deals with U-87 MG. Put plainly: Induction of autophagy in human U-87 MG cells assessed as increase in LC3II expression at 0.05 to 1 uM incubated for 48 hrs by Western blot analysis. The note with it: U-87MG ATCC. The class given is functional, cell-based. The gist of the method:
as §2

Series [20] in a line: Metabolic stability in mouse liver microsomes assessed as intrinsic clearance at 2.5 uM and measured upto 45 mins in presence of NADPH by LC-MS/MS analysis. It is filed as ADME, Microsome. The note with it: read-out: CLH.
Series [21] addresses T1, Oxysterol-binding protein 1 (Homo sapiens). The experiment in a line: Inhibition of human OSBP in human hTERT-RPE1 cells co-transfected with GFP-P4MSidM and TagBFP-betaGalT1 assessed as half life for inhibition of PI4P transfer by OBSP by immunofluorescence analysis. The class given is cell-based. The gist of the method: as §3
The target in series [22] is T3, mTORC1 (Homo sapiens). The experiment in a line: Inhibition of mTORC1 signalling in human U-87 MG cells assessed as decrease in S6K phosphorylation at T389 residue at 0.05 to 1 uM incubated for 48 hrs by Western blot analysis. It is filed as cell-based. The gist of the method:
as §2

Series [23] deals with mTORC2 (Homo sapiens) (UniProt P42345+Q6R327+Q9BVC4+Q9BPZ7). Put plainly: Inhibition of mTORC2 signalling in human U-87 MG cells assessed as decrease in AKT phosphorylation at S473 residue at 0.05 to 1 uM incubated for 48 hrs by Western blot analysis. The class given is cell-based. The gist of the method:
as §2

Each structure is given as a SMILES string. The source made the active and inactive calls. No cut-off for these calls is given here.

As a reminder, the T/C is the result in the treated group divided by that in the control group, in per cent. Consider `Cn1nnc2c(C(N)=O)ncn2c1=O` [TEMOZOLOMIDE], for which the Activity in [1] is 546.69%; in series [2] it was “Non-Toxic”; in series [3] it was “Non-Toxic”. Also, the TGDI at 42 mg/kg in [4] was found to be 1.34%. Moreover, the T/C in series [5] amounted to 62.43%.
As a reminder, the Ki is the dissociation constant of the complex between target and ligand, obtained from inhibition or displacement. For orientation: IC50 means the point on the concentration scale where inhibition reaches its midpoint. Regarding `CC(C)=CCc1c(O)cc(/C=C/c2cc(O)c3c(c2)C[C@@H]2C(C)(C)[C@H](O)CC[C@@]2(C)O3)cc1O` [SCHWEINFURTHIN G], the remaining at 0.75 h, 2.5 µM in series [6] turned out to be 23%; in series [7], 100%. Further, the Activity entry in [8], in series [9] and in series [19] was “Dose-Dependent Effect” throughout. The remaining at 2 h, 5 µM in [10] stood at 100%. In series [11], the inhibition result was “inactive”. Besides, the inhibition entry in series [12] and in series [13] was “Active” throughout. The Drug uptake entry in series [14] was “Active”. Besides, the Ki in series [15] was < 1 nM. For the same molecule, the inhibition entry in [16], in series [22] and in series [23] was “Dose-Dependent Effect” each time. Besides, the half-inhibitory concentration (IC50) in series [17] is 8 nM; in series [18], 359 nM. Besides, the microsomal CLint at 2.5 µM in series [20] amounted to 90 µL/min/mg. In addition, in [21], the T1/2 came out at 10 min.
